EP2 mod: EP2 receptor modulators, cAMP readout, primary screen, cell-based, HTRF cAMP, PGE2 stimulation | EP2-expressing cells, cAMP HTRF FRET, PGE2 co-stimulation | Prostaglandin E2 receptor EP2 subtype (Homo sapiens), P43116 | 0.83% of 260,000 active | AID 940, 2007 | induction, % at 25 µM;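 active = compounds whose cAMP rise, as percent of the full-agonist control response, exceeds 60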;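 also: rat C6 glioma line stably carrying human EP2 under a CMV promoter; the protocol text gives 20 µM as final concentration; 100% = response of wells given 1 µM PGE2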
NPY1 pot ag: NPY-Y1 receptor potentiators or agonists, primary screen, cell-based. 0.37% of 220,000 active. NPY-Y1 expressing cells, potentiator/agonist activation. activation, % at 3.6 µM. Neuropeptide Y receptor type 1 (Homo sapiens), P25929; in the data active = activation above about 33%, passing the limit was not always enough;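 also: cells stimulated with NPY at EC10 then isoproterenol at EC100; 0% = low agonist plus stimulus and 100% = saturating agonist plus stimulus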
NPY-Y1 antag: NPY-Y1 receptor antagonists, primary screen, cell-based | HEK293-CNG Y1 cells, membrane potential fluorescence; NPY at EC95, then isoproterenol | inhibition, % at 3.6 µM | Neuropeptide Y receptor type 1 (Homo sapiens), P25929 | AID 1040, 2008 | 1% of 200,000 active;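 active = inhibition above the campaign mean inhibition of all tested compounds plus 3 SD, cut at about 20% in these data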;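 also: 0% = DMSO wells given NPY plus isoproterenol and 100% = isoproterenol alone without NPY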
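Material: HEK293 Y1/CNG channel cell line | Also added: NPY (25 nM), isoproterenol (1 µM), Ro 20-1724 (25 µM) | Compound: One concentration, 3.6 µM, in 0.4% DMSO | Schedule: 3 h dye uptake, 1 h room-temperature compound, 45 min post-isoproterenol | Signal: Membrane-potential fluorescent dye readout | Read-out: % inhibition of NPY effect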
NPY Y2 blocker: NPY-Y2 receptor antagonists, primary screen, cell-based. NPY-Y2 expressing cells, antagonist mode. inhibition, % at 2.7 µM. 0.99% of 140,000 active;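 also: 0% = vehicle with agonist challenge and 100% = reference antagonist with challenge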
Target sequence (P49146 whole entry, looked up): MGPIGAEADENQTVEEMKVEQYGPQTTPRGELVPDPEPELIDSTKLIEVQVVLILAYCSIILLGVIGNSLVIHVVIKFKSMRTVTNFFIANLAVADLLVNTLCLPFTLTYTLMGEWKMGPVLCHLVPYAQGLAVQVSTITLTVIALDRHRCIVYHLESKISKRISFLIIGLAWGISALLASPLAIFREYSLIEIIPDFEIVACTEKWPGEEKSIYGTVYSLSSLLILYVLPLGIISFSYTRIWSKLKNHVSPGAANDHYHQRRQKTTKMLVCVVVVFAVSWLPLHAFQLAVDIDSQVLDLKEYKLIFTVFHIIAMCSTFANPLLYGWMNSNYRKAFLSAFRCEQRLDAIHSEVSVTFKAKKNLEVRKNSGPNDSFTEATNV
NPY-Y2 PAM-ag: NPY-Y2 potentiators or agonists, primary screen, cell-based; cells expressing NPY-Y2, potentiator/agonist read-out; 0.45% of 220,000 active; activation, % at 3.6 µM; Neuropeptide Y receptor type 2 (Homo sapiens), P49146; in the data active = activation above about 27%;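 also: cells stimulated with NPY near EC25 plus isoproterenol at EC100; 0% = vehicle plus submaximal agonist and 100% = vehicle plus saturating agonist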
EP2 antag: human EP2 receptor antagonists, primary screen, TR-FRET cAMP, C6 glioma cells; C6 glioma cells expressing human EP2; cells stimulated with saturating PGE2; AID 1422, 2008; 0.52% of 260,000 active; inhibition, % at 25 µM; Prostaglandin E2 receptor EP2 subtype (Homo sapiens), P43116;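 active = percent inhibition above 40 after rounding to a whole number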;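 also: rat C6 glioma host cells with rolipram phosphodiesterase inhibitor present; the protocol text gives 20 µM as final concentration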
NPY1 antag conf: NPY-Y1 receptor antagonists, retest of hits, confirmation, HEK293-CNG cells, membrane potential fluorescence, triplicate. shares compounds with NPY-Y1 antag. cAMP; NPY challenge against isoproterenol-raised cAMP. inhibition, % at 3.6 µM. 21% of 1,200 active; in the data active = inhibition above about 20%;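 also: 0% = vehicle with agonist plus stimulus and 100% = stimulus alone without agonist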
NPY2 antag ctr: NPY-Y2 receptor antagonists, selectivity check, confirmation, counter-screen for NPY-Y1 antagonist project, HEK293-CNG cells, membrane potential fluorescence, triplicate; antagonism; cells given NPY, then isoproterenol; 28% of 1,200 active; inhibition, % at 3.6 µM; shares compounds with NPY-Y1 antag;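 also: 0% = DMSO with agonist challenge and 100% = reference antagonist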
An asterisk follows results filed as active. Shown are actives, neighbours in structure and some others; about 2.8% of the full set was active somewhere. Rule as the data show it, unless noted: active = inhibition above about 17%; inactive = the rest.

COc1ccccc1NC(=O)CSc1nc(N)c(-c2ccccc2)c(=O)[nH]1 was read as EP2 mod -5.2, NPY1 pot ag -6.2, NPY-Y1 antag 73.6*, NPY-Y2 PAM-ag -45.2, EP2 antag 6.5, NPY1 antag conf 54.7* and NPY2 antag ctr 67.6*.
CC(C)(C)NC(=O)Cn1nc(-c2cccs2)n(-c2cccnc2)c1=O was read as EP2 mod -59.0 and EP2 antag 4.8.
Screening COc1cccc(Oc2cn[nH]c2-c2ccc(O)cc2O)c1 returned EP2 mod -11.1, NPY1 pot ag -21.9, NPY-Y1 antag 153.2*, NPY Y2 blocker 7.2, NPY-Y2 PAM-ag 15.1, EP2 antag 16.5, NPY1 antag conf 61.5* and NPY2 antag ctr 4.1.
`Cc1noc(C)c1CSc1nc2[nH]ncc2c(=O)n1-c1ccccc1` gave EP2 mod 30.7, NPY1 pot ag -1.8, NPY-Y1 antag 21.1*, NPY Y2 blocker 6.5, NPY-Y2 PAM-ag -17.8, EP2 antag 22.4, NPY1 antag conf 8.0 and NPY2 antag ctr 14.6.
O=C(NC1CCCCCC1)c1cc(-c2ccccn2)nc2ccccc12 was read as EP2 mod -14.7, NPY1 pot ag -119.1, NPY-Y1 antag 23.9*, NPY-Y2 PAM-ag -72.4, EP2 antag 5.0, NPY1 antag conf 24.6* and NPY2 antag ctr 18.2*.
Screening CCN(CC)C(=O)CSc1nnc(-c2ccoc2C)n1-c1ccc(F)cc1 returned EP2 mod -29.3 and EP2 antag 13.5.
CCn1c(SCC(=O)Nc2cccc(C)c2)nnc1-c1ccncc1 was read as EP2 mod -36.1 and EP2 antag 11.1.
For CCN(CC)CCCNc1nc2ccccc2[nH]1 the results were EP2 mod 17.0, NPY1 pot ag -4.0, NPY-Y1 antag 30.1*, NPY Y2 blocker 1.5, NPY-Y2 PAM-ag -3.9, EP2 antag 11.7, NPY1 antag conf 0.9 and NPY2 antag ctr 0.3.
`CCOC(=O)c1cc2ccccc2n1CCN(CC)CC` gave EP2 mod 12.5, NPY1 pot ag -25.2, NPY-Y1 antag 25.4*, NPY Y2 blocker 11.5, NPY-Y2 PAM-ag -27.8, EP2 antag 7.5, NPY1 antag conf 4.8 and NPY2 antag ctr 15.7.
Screening CCCC(c1nnnn1CC1CCCO1)N(Cc1ccco1)Cc1cc2cccc(C)c2[nH]c1=O (configuration not stated) returned EP2 mod 55.4 and EP2 antag 10.8.
For COc1ccc(C)cc1NC(=O)CSc1nnc(COc2ccccc2)n1Cc1ccco1 the results were EP2 mod 11.6, NPY1 pot ag -35.0, NPY-Y1 antag 20.8*, NPY Y2 blocker 4.5, NPY-Y2 PAM-ag -2.3, NPY1 antag conf 5.0 and NPY2 antag ctr 4.6.
`O=C(c1cc(C2CC2)on1)N1CCN(C(c2ccccc2)c2ccccc2)CC1` gave EP2 mod 53.7, NPY1 pot ag -5.5, NPY-Y1 antag -1.7, NPY Y2 blocker -1.9, NPY-Y2 PAM-ag 5.1 and EP2 antag 1.9.
`CCN(CC(=O)Nc1ccccc1OC)C(=O)COc1ccc2ccccc2c1` gave EP2 mod -34.9, NPY1 pot ag -38.6, NPY-Y1 antag 23.9*, NPY Y2 blocker 15.2, NPY-Y2 PAM-ag -16.2, EP2 antag 5.4, NPY1 antag conf 16.8 and NPY2 antag ctr 7.1.
Screening CCC(=O)NS(=O)(=O)c1cccnc1Nc1ccccc1Cl returned EP2 mod 1.1, NPY1 pot ag -27.5, NPY-Y1 antag 23.9*, NPY Y2 blocker 12.2, NPY-Y2 PAM-ag -16.5, NPY1 antag conf 21.7* and NPY2 antag ctr 19.3*.
N=c1n(Cc2ccc(Cl)cc2)c2ccccc2n1CC(O)COc1ccccc1 (configuration not stated) was read as EP2 mod -63.2, NPY1 pot ag -9.5, NPY-Y1 antag 41.3*, NPY-Y2 PAM-ag -26.3, EP2 antag 7.7, NPY1 antag conf 25.6* and NPY2 antag ctr 22.2*.
Clc1ccc(OCCN2CCN(c3ncnc4sccc34)CC2)cc1 was read as EP2 mod 1.2, NPY1 pot ag -45.9, NPY-Y1 antag 26.0*, NPY Y2 blocker 7.9, NPY-Y2 PAM-ag -2.6, EP2 antag 3.3, NPY1 antag conf 19.9 and NPY2 antag ctr 19.9*.
COc1cccc(C(O)CN2CCC(O)(c3cccc(C(F)(F)F)c3)CC2)c1 (configuration not stated) was read as EP2 mod -69.6 and EP2 antag 4.2.
`Cc1ccc(C(=O)O)cc1NC(=S)NC(=O)c1ccc([N+](=O)[O-])cc1Cl` gave EP2 mod 8.7, NPY1 pot ag 1.9, NPY-Y1 antag -0.3, NPY Y2 blocker 3.6, NPY-Y2 PAM-ag 4.5 and EP2 antag 0.8.
For CCc1ccc(S(=O)(=O)c2n[nH]n3c2nc(=O)c2ccccc23)cc1 the results were EP2 mod 0.9, NPY1 pot ag -11.3, NPY-Y1 antag 24.1*, NPY Y2 blocker 12.2, NPY-Y2 PAM-ag -12.3, EP2 antag 0.1, NPY1 antag conf 7.6 and NPY2 antag ctr 6.9.
Screening CCOC(=O)c1nn(-c2cccc(C)c2)c2nc(-c3ccccc3)c(C#N)c(=O)n12 returned EP2 mod 11.8, NPY1 pot ag -8.7, NPY-Y1 antag -1.6, NPY Y2 blocker 1.3, NPY-Y2 PAM-ag -7.8 and EP2 antag 16.0.
CCCn1cc(NC(=O)[C@H]2C[C@@H](c3ccco3)NS(=O)(=O)N2C)cn1 was read as EP2 mod 14.2.
Screening COc1ccc(N(C)S(=O)(=O)c2cccc(C(=O)NC3CCCCC3C)c2)cc1 (configuration not stated) returned EP2 mod -4.2, NPY1 pot ag 33.4, NPY-Y1 antag 23.6*, NPY-Y2 PAM-ag -7.1, EP2 antag 3.8, NPY1 antag conf 14.9 and NPY2 antag ctr 11.3.

Compound activity deposited in PubChem by several laboratories.
